The record followed here is ChEMBL document CHEMBL1938383, “Novel 5- and 6-subtituted benzothiazoles with improved physicochemical properties: potent S1P₁ agonists with in vivo lymphocyte-depleting activity” (Bioorg Med Chem Lett, 2012).

As usually defined, the EC50 is the midpoint of the concentration-response curve.

Bounds are passed on as bounds.

The target in data set [1] is T1, Sphingosine 1-phosphate receptor 3 (Homo sapiens, UniProt Q99500). Kind of data set: Agonist activity at human S1P3 receptor expressed in CHO cells coexpressing Gq/i5 protein by calcium flux assay. The data set is classed as functional, cell-based. The method, boiled down: (§1)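 Ca²⁺ flux read-out in CHO cells stably co-expressing human S1P3 and chimeric Gq/i5 G-protein.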
T1 sequence (Q99500 whole entry): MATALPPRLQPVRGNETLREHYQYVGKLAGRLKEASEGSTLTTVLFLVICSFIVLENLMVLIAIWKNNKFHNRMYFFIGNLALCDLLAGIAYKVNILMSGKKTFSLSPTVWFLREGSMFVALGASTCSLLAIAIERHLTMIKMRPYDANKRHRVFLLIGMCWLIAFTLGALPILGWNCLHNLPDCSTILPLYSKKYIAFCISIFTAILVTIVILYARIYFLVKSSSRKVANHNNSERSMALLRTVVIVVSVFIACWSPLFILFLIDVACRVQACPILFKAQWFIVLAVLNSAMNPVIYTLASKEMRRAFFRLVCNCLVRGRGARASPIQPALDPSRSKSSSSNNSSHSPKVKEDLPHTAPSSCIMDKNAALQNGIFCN
In general terms: Calcium flux is commonly read through the fluorescence of an indicator in the cells.

Data set [2] concerns Rattus norvegicus. The data set can be described thus: Immunosuppressive activity in Lewis rat assessed as reduction of circulating lymphocytes at 1 mg/kg, po after 24 hrs. It counts as functional. More on the design: scale not given: the % may be the effect or the level left.
The target in data set [3] is T2, Sphingosine 1-phosphate receptor 1 (Homo sapiens, UniProt P21453). Kind of data set: Agonist activity at human S1P1 receptor expressed in U20S cells coexpressing eGFP assessed as receptor internalization after 1 hr by microscopy analysis. The data set is classed as functional, cell-based, U2OS. An outline of the steps: (§2)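 hS1P1–eGFP U2OS cells held in serum-free medium 2 h, then exposed to compound 1 h at 37 °C. Cells fixed in 4% formaldehyde, nuclei stained with Hoechst, imaged by automated microscopy. Potency and efficacy from GFP-containing endosomes per cell plotted against concentration. Efficacy expressed relative to 0.200 µM S1P.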
T2 sequence (P21453 whole entry): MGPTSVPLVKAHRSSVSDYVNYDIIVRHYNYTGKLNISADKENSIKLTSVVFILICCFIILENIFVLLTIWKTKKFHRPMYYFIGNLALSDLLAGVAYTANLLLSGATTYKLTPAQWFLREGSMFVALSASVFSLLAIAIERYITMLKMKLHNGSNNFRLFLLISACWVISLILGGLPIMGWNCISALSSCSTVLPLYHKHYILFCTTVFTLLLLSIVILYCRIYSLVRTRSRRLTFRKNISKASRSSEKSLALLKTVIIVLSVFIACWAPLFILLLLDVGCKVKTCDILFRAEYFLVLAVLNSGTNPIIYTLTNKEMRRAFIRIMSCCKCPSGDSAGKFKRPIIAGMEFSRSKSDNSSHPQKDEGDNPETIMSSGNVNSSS

Data set [4] concerns the target T2, Sphingosine 1-phosphate receptor 1. The data set can be described thus: Agonist activity at human S1P1 receptor expressed in U20S cells coexpressing eGFP assessed as receptor internalization after 1 hr by microscopy analysis relative to S1P1. It counts as functional, cell-based. As to conditions: U2OS. An outline of the steps: as §2
The species entered for a further data set is Homo sapiens. Kind of data set: Selectivity ratio of EC50 for human S1P3 receptor to EC50 for human S1P1 receptor.
The target in data set [5] is T1, Sphingosine 1-phosphate receptor 3. The data set can be described thus: Agonist activity at human S1P3 receptor expressed in CHO cells coexpressing Gq/i5 protein by calcium flux assay relative to control. The data set is classed as functional, cell-based. An outline of the steps:
as §1

Data set [6] in a line: Plasma concentration in Lewis rat at 10 mg/kg, po after 4 hrs. Details: dose 10 mg/kg, route oral. It counts as ADME, organism-based. An outline of the steps:
(§3)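 Female Lewis rats (250 g, 6–8 wk), acclimatized ≥1 week, N = 5/group. Given vehicle (20% captisol in water) or 10 mg/kg compound in 20% captisol/water by oral gavage (10 mL/kg). Killed by CO₂ 4 h post-dose, blood taken by cardiac puncture. Total blood lymphocytes counted and total plasma concentration measured. Significance vs vehicle by ANOVA/Dunnett's test.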

Data set [7] in a line: Ratio of plasma concentration in Lewis rat at 10 mg/kg, po after 4 hrs to EC50 for human S1P1 receptor expressed in U20S cells. It counts as ADME, organism-based. Details: dose 10 mg/kg, route oral. Conditions: in vivo.
The subject of data set [8] is Rattus norvegicus. Kind of data set: Immunosuppressive activity in Lewis rat assessed as reduction of circulating lymphocytes at 10 mg/kg, po after 4 hrs. It counts as functional. Details: scale not given: the % may be the effect or the level left. The method, boiled down:
as §3

`O=C(O)C1CN(Cc2ccc(-c3nc4cc(Cc5ccccc5)ccc4s3)c(F)c2)C1`: the EC50 in data set [1] stood at 1.21 µM; in data set [3], 0.041 µM. Further, in the data set on Rattus norvegicus [2], the Activity stood at 58%.

Turning to `O=C(O)C1CN(Cc2ccc(-c3nc4ccc(C5(c6ccccc6)CC5)nc4s3)c(F)c2)C1`, the EC50 in [1] was 0.888 µM; in data set [3] it was 0.002 µM.

In the case of `O=C(O)C1CN(Cc2ccc(-c3nc4cc(Cc5ccccn5)ccc4s3)c(F)c2)C1`, the EC50 in data set [1] was above 25 µM; in data set [3], 0.68 µM. Besides, the Efficacy in [4] amounted to 94%. For the same compound, the Ratio EC50 in the data set listed under Homo sapiens is above 37.

Take `O=C(O)C1CN(Cc2ccc(-c3nc4ccc(Cc5ccccn5)cc4s3)c(F)c2)C1`: the EC50 was above 25 µM in data set [1] and 1.96 µM in data set [3]. Moreover, in data set [4], the Efficacy was 71%.

In the case of `O=C(O)C1CN(Cc2ccc(-c3nc4ccc(C5(c6ccccn6)CC5)cc4s3)c(F)c2)C1`, the EC50 in [1] is above 25 µM; in data set [3], 0.24 µM. Besides, in data set [4], the Efficacy worked out at 90%. Further, the Ratio EC50 in the data set listed under Homo sapiens was above 105.

With `O=C(c1ccc2nc(-c3ccc(CN4CC(C(=O)O)C4)cc3F)sc2c1)c1ccccn1`, the EC50 in data set [1] was above 25 µM; in [3], 1.3 µM. Moreover, the Efficacy in data set [4] is 50%.

As to `O=C(O)C1CN(Cc2ccc(-c3nc4ccc(C(=O)N5CCCCC5)cc4s3)c(F)c2)C1`, the figures for the EC50 in data set [1] and in data set [3] were above 25 µM and 1.17 µM, respectively. For the same compound, the Efficacy in data set [4] came out at 95%.

Take `O=C(O)C1CN(Cc2ccc(-c3nc4ccc(C(=O)N5CCCCCC5)cc4s3)c(F)c2)C1`: the EC50 in data set [1] was above 25 µM; in [3] it was 2.72 µM. In addition, in data set [4], the Efficacy was determined as 108%.

Take `O=C(O)C1CN(Cc2ccc(-c3nc4ccc(C(=O)N5CCCC5)cc4s3)c(F)c2)C1`: the EC50 in data set [1] is above 25 µM; in data set [3], above 20 µM.

For the compound `O=C(O)C1CN(Cc2ccc(-c3nc4ccc(C(=O)N5CCSC5)cc4s3)c(F)c2)C1`, the EC50 in data set [1] was determined as 7.42 µM; in data set [3], 2.71 µM. In addition, the Efficacy was 21% in [5] and 110% in [4].

In the case of `CC1(C)SCCN1C(=O)c1ccc2nc(-c3ccc(CN4CC(C(=O)O)C4)cc3F)sc2c1`, the EC50 in [1] turned out to be 2.68 µM; in data set [3], 0.43 µM. Also, the Efficacy in data set [5] turned out to be 72%; in data set [4] it was 80%.

On to `CC(c1ccc2sc(-c3ccc(CN4CC(C(=O)O)C4)cc3F)nc2c1)c1ccccn1` (racemic), for which the EC50 is above 25 µM in data set [1] and 2.37 µM in [3]. In data set [4], the Efficacy was found to be 62%.

With `CC(c1ccc2nc(-c3ccc(CN4CC(C(=O)O)C4)cc3F)sc2c1)c1ccccn1` (racemic), the 50% effective concentration (EC50) is above 25 µM in data set [1] and 0.57 µM in data set [3]. The Efficacy in data set [4] stood at 79%.

Consider `CC1SCCN1C(=O)c1ccc2nc(-c3ccc(CN4CC(C(=O)O)C4)cc3F)sc2c1` (racemic), for which the results for the EC50 in [1] and in data set [3] were 2.04 µM and 0.042 µM, respectively. Besides, the Efficacy was found to be 71% in [5] and 90% in data set [4].

On to `CC(C)C1SCCN1C(=O)c1ccc2nc(-c3ccc(CN4CC(C(=O)O)C4)cc3F)sc2c1` (racemic), for which the results for the EC50 in data set [1] and in data set [3] were 0.9 µM and 0.049 µM, respectively. Further, the Efficacy worked out at 87% in data set [5] and 96% in data set [4].

For the compound `CCC(c1ccc2nc(-c3ccc(CN4CC(C(=O)O)C4)cc3F)sc2c1)c1ccccn1` (single isomer, unassigned) [listing 1 of 2 here], the EC50 in [1] is 2.06 µM; in data set [3], 0.1 µM.

As to `CCC(c1ccc2nc(-c3ccc(CN4CC(C(=O)O)C4)cc3F)sc2c1)c1ccccn1` (single isomer, unassigned) [listing 2 of 2 here], the results for the Efficacy in data set [5] and in data set [4] were 82% and 95%, respectively.

`CCC(c1ccc2nc(-c3ccc(CN4CC(C(=O)O)C4)cc3F)sc2c1)c1ccccn1` (single isomer, unassigned; (+)) [listing 1 of 2 here]: the EC50 in data set [1] is 9.75 µM; in data set [3], 0.52 µM.

Regarding `CCC1SCCN1C(=O)c1ccc2nc(-c3ccc(CN4CC(C(=O)O)C4)cc3F)sc2c1` (single isomer, unassigned; (+)) [listing 1 of 2 here], the 50% effective concentration (EC50) came to 0.39 µM in data set [1] and 0.017 µM in data set [3]. The compound further came in with a concentration in [6] (in vivo, 4 h) of 0.19 µM. Further, in data set [7], the Ratio came out at 10. Moreover, the Activity in the data set on Rattus norvegicus [8] amounted to 55%.

Turning to `CCC(c1ccc2nc(-c3ccc(CN4CC(C(=O)O)C4)cc3F)sc2c1)c1ccccn1` (single isomer, unassigned; (+)) [listing 2 of 2 here], the Efficacy in [5] stood at 30%; in data set [4], 93%.

In the case of `CCC1SCCN1C(=O)c1ccc2nc(-c3ccc(CN4CC(C(=O)O)C4)cc3F)sc2c1` (single isomer, unassigned; (+)) [listing 2 of 2 here], the Efficacy stood at 82% in data set [5] and 107% in [4]. Besides, the Ratio EC50 in the data set listed under Homo sapiens was 23.

Turning to `CCC1SCCN1C(=O)c1ccc2nc(-c3ccc(CN4CC(C(=O)O)C4)cc3F)sc2c1` (stereo in doubt; (-)-11f) [listing 1 of 2 here], the values for the EC50 in data set [1] and in data set [3] were 6.24 µM and 0.15 µM, respectively. Also, the concentration at 4 h in [6] (Lewis, plasma) came to 0.13 µM. For the same compound, the Activity in the data set on Rattus norvegicus [8] amounted to 24%.

`CCC1SCCN1C(=O)c1ccc2nc(-c3ccc(CN4CC(C(=O)O)C4)cc3F)sc2c1` (stereo in doubt; (-)-11f) [listing 2 of 2 here]: the Efficacy in data set [5] turned out to be 36%; in [4], 106%.
